IC50, Time and Motor activity data for 31 molecules are collected here from ChEMBL document CHEMBL1136272, “Development of a presynaptic 5-HT1A antagonist” (Bioorg Med Chem Lett, 2003).

The target in experiment [1] is T1, 5-hydroxytryptamine receptor 1A (Rattus norvegicus, UniProt P19327).
T1 sequence (P19327 whole entry): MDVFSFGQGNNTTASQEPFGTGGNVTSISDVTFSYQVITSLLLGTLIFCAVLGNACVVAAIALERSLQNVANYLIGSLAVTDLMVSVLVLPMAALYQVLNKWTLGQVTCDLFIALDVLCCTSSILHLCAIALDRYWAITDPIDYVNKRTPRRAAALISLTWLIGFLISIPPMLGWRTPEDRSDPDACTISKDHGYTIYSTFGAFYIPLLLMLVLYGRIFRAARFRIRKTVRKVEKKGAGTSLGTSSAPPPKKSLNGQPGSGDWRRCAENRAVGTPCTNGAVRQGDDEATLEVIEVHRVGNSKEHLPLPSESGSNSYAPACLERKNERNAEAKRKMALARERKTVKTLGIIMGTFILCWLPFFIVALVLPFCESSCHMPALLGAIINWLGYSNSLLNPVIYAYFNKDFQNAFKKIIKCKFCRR
In words: Inhibition of the 5-hydroxytryptamine 1A receptor in rat dorsal raphe.

For experiment [2], the system named is Rattus norvegicus. Description: Social interaction time determined in vivo in rat at 0.1 + 1 mg/kg of ip administration. The following applies: route intraperitoneal. Type of experiment: functional. The gist of the method:
(§1)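 Rat social interaction paradigm with total motor activity counts recorded in the same session. All compounds were given ip, with a saline-treated control group. Combination arms gave a 0.1 mg/kg agent together with a second agent at 1 mg/kg, both ip. Social interaction time (s) and motor counts are reported as mean ± SEM, with significance tested against saline control.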

Experiment [3] relates to Rattus norvegicus. In words: In vivo motor activity determined in rat at 0.1 + 1 mg/kg of ip administration. Particulars: route intraperitoneal. Type of experiment: functional. The gist of the method: as §1
Experiment [4] deals with Rattus norvegicus. Description: Social interaction time determined in vivo rat at 0.1 mg/kg of ip administration. Type of experiment: functional. The following applies: route intraperitoneal. The gist of the method: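 Rats dosed i.p. against a saline-treated control group. Social interaction time (s) and total motor activity (counts) were recorded in the same social-interaction session and reported as mean ± SEM, with significance tested against saline control.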

In experiment [5] the test system is Rattus norvegicus. Description: In vivo motor activity determined in rat at 0.1 mg/kg of ip administration. Format: functional. The following applies: route intraperitoneal. The method, boiled down:
as §1

Broadly, the IC50 is the point on the concentration scale where inhibition reaches its midpoint.

For the molecule `OC1(c2ccc3c(c2)OCO3)CCC(N2CCN(Cc3ccc(F)cc3)CC2)CC1` (stereo unspecified), 27 nM corresponded to half-maximal inhibition in experiment [1] (IC50). In other words, the double-digit nanomolar range. As to `COc1cccc(CN2CCN(C3CCC(O)(c4ccc5c(c4)OCO5)CC3)CC2)c1.OC(CCCN1CCN(c2ncc(F)cn2)CC1)c1ccc(F)cc1` (stereo unspecified), in experiment [2], the Time came out at 49 s. Besides, the Motor activity in experiment [3] was found to be 5400 Counts. The molecule `OC1(c2ccc3c(c2)OCO3)CCC(N2CCN(Cc3ccc(F)c(F)c3)CC2)CC1` (stereo unspecified) registered an IC50 in experiment [1] of 34 nM.

As for `OC1(c2ccc3c(c2)OCO3)CCC(N2CCN(Cc3cc(F)cc(F)c3)CC2)CC1` (stereo unspecified), inhibition in experiment [1] was half-maximal at 21 nM (IC50). Still for that read-out and setting: to `COc1ccccc1C1(O)CCC(N2CCN(Cc3ccccc3)CC2)CC1` (stereo unspecified) belongs 60 nM. As to `COc1cccc(CN2CCN(C3CCC(O)(c4ccc5c(c4)OCO5)CC3)CC2)c1.OC1(c2ccc3c(c2)OCO3)CCC(N2CCN(Cc3ccccc3)CC2)CC1` (stereo unspecified), in experiment [2], the Time is 53 s. The Motor activity in experiment [3] is 5100 Counts. In turn, `OC1(c2ccc3c(c2)OCO3)CCC(N2CCN(Cc3cccc(Cl)c3)CC2)CC1` (stereo unspecified) gave a 50% inhibitory concentration (IC50) in experiment [1] of 6 nM. On the same count and under the same terms, the same measure for `OC1(c2ccc3c(c2)OCO3)CCC(N2CCN(Cc3ccc(F)cc3F)CC2)CC1` (stereo unspecified): 57 nM. On the same count and under the same terms, to `OC1(c2ccc3c(c2)OCO3)CCC(N2CCN(Cc3ccccc3F)CC2)CC1` (stereo unspecified) belongs 10 nM; to `COc1ccc(F)c(CN2CCN(C3CCC(O)(c4ccc5c(c4)OCO5)CC3)CC2)c1` (stereo unspecified), 0.75 nM. On the same count and under the same terms, the same measure for `OC1(c2ccc3c(c2)OCO3)CCC(N2CCN(Cc3ccccc3Cl)CC2)CC1` (stereo unspecified): 1.9 nM; for `OC1(c2ccc3c(c2)OCO3)CCC(N2CCN(Cc3cc(F)ccc3F)CC2)CC1` (stereo unspecified): 2.6 nM. Turning to `COc1cccc(CN2CCN(C3CCC(O)(c4ccc5c(c4)OCO5)CC3)CC2)c1.O=C1CC2(CCCC2)CC(=O)N1CCCCN1CCN(c2ncccn2)CC1` (stereo unspecified), in experiment [2], the Time is 51 s. For the same molecule, the Motor activity in experiment [3] is 4600 Counts. Consider `OC1(c2ccc3c(c2)OCO3)CCC(N2CCN(Cc3cccc(F)c3F)CC2)CC1` (stereo unspecified), for which the half-inhibitory concentration (IC50) in experiment [1] turned out to be 17 nM.

Regarding `OC1(c2ccc3c(c2)OCO3)CCC(N2CCN(Cc3cccc(F)c3)CC2)CC1` (stereo unspecified), the midpoint of inhibition in experiment [1], the IC50, lay at 13 nM. On the same count and under the same terms, the same measure for `OC1(c2ccccc2)CCC(N2CCN(Cc3ccccc3)CC2)CC1` (stereo unspecified): 460 nM. Still for that read-out and setting: to `COc1ccccc1CN1CCN(C2CCC(O)(c3ccc4c(c3)OCO4)CC2)CC1` (stereo unspecified) belongs 43 nM. The same measure, in the same setting: to `COc1ccc(C2(O)CCC(N3CCN(Cc4ccccc4)CC3)CC2)cc1OC` (stereo unspecified) belongs 140 nM. Molecule `OC1(c2ccc3c(c2)OCO3)CCC(N2CCN(Cc3ccc(Cl)cc3)CC2)CC1` (stereo unspecified) yielded an IC50 in experiment [1] of 79 nM. Same read-out and setting: to `COc1cccc(C2(O)CCC(N3CCN(Cc4ccccc4)CC3)CC2)c1` (stereo unspecified) belongs 50 nM; to `OC1(c2ccc3c(c2)OCO3)CCC(N2CCN(Cc3ccccc3I)CC2)CC1` (stereo unspecified), 1.2 nM.

In experiment [1], `OC1(c2ccc3c(c2)OCO3)CCC(N2CCN(Cc3c(F)cccc3F)CC2)CC1` (stereo unspecified) returned an IC50 of 110 nM. This IC50 is about 92-fold higher than that of the molecule before. Still for that read-out and setting: to `COc1ccc(C2(O)CCC(N3CCN(Cc4ccccc4)CC3)CC2)cc1` (stereo unspecified) belongs 50 nM; to `OC1(c2ccc3c(c2)OCO3)CCC(N2CCN(Cc3ccccc3Br)CC2)CC1` (stereo unspecified), 1.2 nM; to `OC1(c2ccc(F)cc2)CCC(N2CCN(Cc3ccccc3)CC2)CC1` (stereo unspecified), 260 nM. Still for that read-out and setting: to `COc1ccc(CN2CCN(C3CCC(O)(c4ccc5c(c4)OCO5)CC3)CC2)cc1` (stereo unspecified) belongs 380 nM. The same measure, in the same setting: to `CCOc1cccc(CN2CCN(C3CCC(O)(c4ccc5c(c4)OCO5)CC3)CC2)c1` (stereo unspecified) belongs 6.7 nM. As to `COc1cccc(CN2CCN(C3CCC(O)(c4ccc5c(c4)OCO5)CC3)CC2)c1F` (stereo unspecified), the 50% inhibitory concentration (IC50) in experiment [1] is 19 nM. Compared with the last molecule, the IC50 is about 2.8-fold higher. `OC1(c2ccc3c(c2)OCO3)CCC(N2CCN(Cc3cccc(Br)c3)CC2)CC1` (stereo unspecified) showed an IC50 in experiment [1] of 2.8 nM. `OC(CCCN1CCN(c2ncc(F)cn2)CC1)c1ccc(F)cc1` (stereo unspecified) [BMY-14802]: in experiment [4], the Time stood at 123 s. Also, in experiment [5], the Motor activity was determined as 6800 Counts. On the same counts, the results for `O=C1CC2(CCCC2)CC(=O)N1CCCCN1CCN(c2ncccn2)CC1` [BUSPIRONE] are 125 s and 6700 Counts.
